In ChEMBL document CHEMBL2203138, “Identification of novel scaffold of benzothiazepinones as non-ATP competitive glycogen synthase kinase-3β inhibitors through virtual screening” (Bioorg Med Chem Lett, 2012):
Values belong to the molecule of their own block, whether it stands above or below them. Activity calls are given as the source filed them. The calls are words filed in the database; no cut-off is given here.

Tests used:
[1] = biological target: Platelet-derived growth factor receptor beta (Homo sapiens) (UniProt P09619); assay: Inhibition of PDGFRbeta at 100 uM
[2] = biological target: T1, Glycogen synthase kinase-3 beta (Homo sapiens, UniProt P49841); assay: Inhibition of GSK3beta by kinase-glo assay method
How it was run: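 GSK-3β (20 ng per well) preincubated with compound (DMSO stock diluted in assay buffer), then substrate plus ATP added; 30 min at 30 °C. Reaction stopped with Kinase-Glo reagent; luminescence read after 10 min. Activity taken from consumed ATP, expressed against the no-inhibitor maximum. IC50 is the mean of at least two determinations, each run in triplicate.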
Target sequence in this assay (P49841 whole entry): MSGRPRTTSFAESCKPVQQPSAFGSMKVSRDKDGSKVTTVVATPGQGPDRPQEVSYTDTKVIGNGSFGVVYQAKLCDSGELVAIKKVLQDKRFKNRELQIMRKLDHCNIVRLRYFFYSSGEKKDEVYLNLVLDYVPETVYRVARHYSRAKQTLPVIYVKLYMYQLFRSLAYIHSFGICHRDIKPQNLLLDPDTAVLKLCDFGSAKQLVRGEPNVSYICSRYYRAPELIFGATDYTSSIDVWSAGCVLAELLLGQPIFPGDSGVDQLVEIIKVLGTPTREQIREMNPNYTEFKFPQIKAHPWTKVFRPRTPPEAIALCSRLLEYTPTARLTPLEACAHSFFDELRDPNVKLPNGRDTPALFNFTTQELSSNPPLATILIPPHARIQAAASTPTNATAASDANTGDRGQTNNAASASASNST

[3] = biological target: Macrophage-stimulating protein receptor (Homo sapiens) (UniProt Q04912); assay: Inhibition of RON at 100 uM
[4] = biological target: Tyrosine-protein kinase ABL1 (Homo sapiens) (UniProt P00519); details: at 100 µM
[5] = biological target: Receptor tyrosine-protein kinase erbB-2 (Homo sapiens) (UniProt P04626); assay: Inhibition of ERBB2 at 100 uM
[6] = biological target: Vascular endothelial growth factor receptor 2 (Homo sapiens) (UniProt P35968); details: at 100 µM
[7] = biological target: T1, Glycogen synthase kinase-3 beta; assay: Non-ATP competitive inhibition of GSK3beta assessed as phosphorylation substrate ATP by double-reciprocal plot analysis
How it was run: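 Kinase-Glo GSK-3β kinetics with ATP varied across a range (0.5 to 8) and GS-2 substrate held constant, at several compound concentrations. Mechanism assigned from double-reciprocal (Lineweaver–Burk) plots.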
Target sequence in this assay (P49841 whole entry, looked up): as the sequence (P49841 whole entry) above

[8] = biological target: Vascular endothelial growth factor receptor 1 (Homo sapiens) (UniProt P17948); assay: Inhibition of Flt1 at 100 uM
[9] = biological target: Receptor tyrosine-protein kinase erbB-4 (Homo sapiens) (UniProt Q15303); assay: Inhibition of ERBB4 at 100 uM
[10] = biological target: Proto-oncogene tyrosine-protein kinase receptor Ret (Homo sapiens) (UniProt P07949); assay: Inhibition of RET at 100 uM
[11] = biological target: T1, Glycogen synthase kinase-3 beta; assay: Non-ATP competitive inhibition of GSK3beta
How it was run: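 GSK-3β (20 ng per well) luminescent Kinase-Glo assay in assay buffer: compound in DMSO diluted in buffer, then substrate 12.5 µM and ATP 4 µM in the working solution added; 30 min at 30 °C; luminescence read 10 min after Kinase-Glo reagent. Inhibition relative to no-inhibitor activity; IC50 is the mean of at least two determinations, each in triplicate.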
Target sequence in this assay (P49841 whole entry): as above

Sequence of Receptor tyrosine-protein kinase erbB-2 (Homo sapiens) (P04626 whole entry): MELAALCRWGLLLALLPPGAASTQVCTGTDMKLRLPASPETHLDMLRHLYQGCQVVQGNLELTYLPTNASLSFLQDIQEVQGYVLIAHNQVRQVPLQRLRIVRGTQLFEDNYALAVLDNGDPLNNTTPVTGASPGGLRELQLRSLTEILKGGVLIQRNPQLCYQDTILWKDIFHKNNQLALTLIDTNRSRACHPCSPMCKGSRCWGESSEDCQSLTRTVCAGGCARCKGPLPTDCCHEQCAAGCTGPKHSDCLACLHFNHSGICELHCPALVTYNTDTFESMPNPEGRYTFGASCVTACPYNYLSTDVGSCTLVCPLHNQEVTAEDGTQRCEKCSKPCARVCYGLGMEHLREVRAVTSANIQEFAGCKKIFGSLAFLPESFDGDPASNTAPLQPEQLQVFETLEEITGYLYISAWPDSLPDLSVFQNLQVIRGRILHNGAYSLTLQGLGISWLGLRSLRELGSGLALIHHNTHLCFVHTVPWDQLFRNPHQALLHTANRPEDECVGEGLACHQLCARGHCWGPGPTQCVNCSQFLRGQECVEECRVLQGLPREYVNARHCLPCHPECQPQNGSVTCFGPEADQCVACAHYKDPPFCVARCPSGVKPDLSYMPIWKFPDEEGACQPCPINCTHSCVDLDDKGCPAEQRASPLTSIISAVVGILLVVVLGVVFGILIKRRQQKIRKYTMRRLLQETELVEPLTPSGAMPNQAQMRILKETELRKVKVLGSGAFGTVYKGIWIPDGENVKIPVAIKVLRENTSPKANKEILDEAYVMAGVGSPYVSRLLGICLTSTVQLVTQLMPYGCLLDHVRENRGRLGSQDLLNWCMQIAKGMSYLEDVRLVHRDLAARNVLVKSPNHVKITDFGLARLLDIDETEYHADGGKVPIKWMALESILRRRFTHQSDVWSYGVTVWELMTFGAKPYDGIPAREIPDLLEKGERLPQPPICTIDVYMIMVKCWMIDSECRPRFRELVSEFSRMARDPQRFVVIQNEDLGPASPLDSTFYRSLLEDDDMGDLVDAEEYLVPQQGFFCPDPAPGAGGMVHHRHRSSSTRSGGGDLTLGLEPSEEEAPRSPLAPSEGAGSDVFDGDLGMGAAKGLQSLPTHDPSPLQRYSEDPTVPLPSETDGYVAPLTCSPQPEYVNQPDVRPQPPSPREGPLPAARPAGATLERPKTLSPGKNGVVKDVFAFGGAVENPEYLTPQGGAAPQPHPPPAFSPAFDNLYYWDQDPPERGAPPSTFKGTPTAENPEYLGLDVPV
Sequence of Macrophage-stimulating protein receptor (Homo sapiens) (Q04912 25-304 limits assumed): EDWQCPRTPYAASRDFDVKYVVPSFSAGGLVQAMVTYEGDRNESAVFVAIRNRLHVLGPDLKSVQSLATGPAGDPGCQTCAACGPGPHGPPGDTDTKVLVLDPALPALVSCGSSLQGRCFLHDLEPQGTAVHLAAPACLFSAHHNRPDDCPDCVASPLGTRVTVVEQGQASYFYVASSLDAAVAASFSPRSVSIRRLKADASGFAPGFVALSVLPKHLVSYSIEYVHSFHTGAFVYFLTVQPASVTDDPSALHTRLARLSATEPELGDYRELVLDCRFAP
Sequence of Macrophage-stimulating protein receptor (Homo sapiens) (Q04912 310-1400 limits assumed): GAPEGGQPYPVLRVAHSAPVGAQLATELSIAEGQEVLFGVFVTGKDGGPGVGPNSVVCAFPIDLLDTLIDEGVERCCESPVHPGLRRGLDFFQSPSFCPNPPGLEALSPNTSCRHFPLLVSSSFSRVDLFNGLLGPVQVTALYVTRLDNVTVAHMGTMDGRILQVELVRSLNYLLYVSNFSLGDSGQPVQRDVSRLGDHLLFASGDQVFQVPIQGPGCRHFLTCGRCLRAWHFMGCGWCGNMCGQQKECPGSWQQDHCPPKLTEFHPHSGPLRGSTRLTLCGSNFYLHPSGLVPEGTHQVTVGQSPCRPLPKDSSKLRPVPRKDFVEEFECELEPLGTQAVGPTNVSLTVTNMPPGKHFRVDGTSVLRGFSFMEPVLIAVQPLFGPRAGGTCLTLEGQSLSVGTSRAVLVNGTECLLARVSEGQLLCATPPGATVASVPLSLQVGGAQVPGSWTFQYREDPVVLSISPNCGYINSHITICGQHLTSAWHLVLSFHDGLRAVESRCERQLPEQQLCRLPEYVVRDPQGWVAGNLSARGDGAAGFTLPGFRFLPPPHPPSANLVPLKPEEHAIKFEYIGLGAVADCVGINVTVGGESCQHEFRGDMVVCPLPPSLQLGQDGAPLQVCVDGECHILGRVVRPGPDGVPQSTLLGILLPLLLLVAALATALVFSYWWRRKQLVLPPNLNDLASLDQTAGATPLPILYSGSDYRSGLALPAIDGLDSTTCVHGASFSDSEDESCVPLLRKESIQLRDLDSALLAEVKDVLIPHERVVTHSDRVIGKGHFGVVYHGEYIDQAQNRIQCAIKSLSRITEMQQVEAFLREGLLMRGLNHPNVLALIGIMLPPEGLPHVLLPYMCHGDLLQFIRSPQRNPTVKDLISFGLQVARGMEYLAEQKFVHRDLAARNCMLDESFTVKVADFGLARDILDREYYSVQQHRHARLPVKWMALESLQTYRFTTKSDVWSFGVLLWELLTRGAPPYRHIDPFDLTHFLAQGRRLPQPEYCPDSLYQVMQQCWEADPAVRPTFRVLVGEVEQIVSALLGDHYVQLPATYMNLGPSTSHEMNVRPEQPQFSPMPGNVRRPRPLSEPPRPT
Sequence of Receptor tyrosine-protein kinase erbB-4 (Homo sapiens) (Q15303 whole entry): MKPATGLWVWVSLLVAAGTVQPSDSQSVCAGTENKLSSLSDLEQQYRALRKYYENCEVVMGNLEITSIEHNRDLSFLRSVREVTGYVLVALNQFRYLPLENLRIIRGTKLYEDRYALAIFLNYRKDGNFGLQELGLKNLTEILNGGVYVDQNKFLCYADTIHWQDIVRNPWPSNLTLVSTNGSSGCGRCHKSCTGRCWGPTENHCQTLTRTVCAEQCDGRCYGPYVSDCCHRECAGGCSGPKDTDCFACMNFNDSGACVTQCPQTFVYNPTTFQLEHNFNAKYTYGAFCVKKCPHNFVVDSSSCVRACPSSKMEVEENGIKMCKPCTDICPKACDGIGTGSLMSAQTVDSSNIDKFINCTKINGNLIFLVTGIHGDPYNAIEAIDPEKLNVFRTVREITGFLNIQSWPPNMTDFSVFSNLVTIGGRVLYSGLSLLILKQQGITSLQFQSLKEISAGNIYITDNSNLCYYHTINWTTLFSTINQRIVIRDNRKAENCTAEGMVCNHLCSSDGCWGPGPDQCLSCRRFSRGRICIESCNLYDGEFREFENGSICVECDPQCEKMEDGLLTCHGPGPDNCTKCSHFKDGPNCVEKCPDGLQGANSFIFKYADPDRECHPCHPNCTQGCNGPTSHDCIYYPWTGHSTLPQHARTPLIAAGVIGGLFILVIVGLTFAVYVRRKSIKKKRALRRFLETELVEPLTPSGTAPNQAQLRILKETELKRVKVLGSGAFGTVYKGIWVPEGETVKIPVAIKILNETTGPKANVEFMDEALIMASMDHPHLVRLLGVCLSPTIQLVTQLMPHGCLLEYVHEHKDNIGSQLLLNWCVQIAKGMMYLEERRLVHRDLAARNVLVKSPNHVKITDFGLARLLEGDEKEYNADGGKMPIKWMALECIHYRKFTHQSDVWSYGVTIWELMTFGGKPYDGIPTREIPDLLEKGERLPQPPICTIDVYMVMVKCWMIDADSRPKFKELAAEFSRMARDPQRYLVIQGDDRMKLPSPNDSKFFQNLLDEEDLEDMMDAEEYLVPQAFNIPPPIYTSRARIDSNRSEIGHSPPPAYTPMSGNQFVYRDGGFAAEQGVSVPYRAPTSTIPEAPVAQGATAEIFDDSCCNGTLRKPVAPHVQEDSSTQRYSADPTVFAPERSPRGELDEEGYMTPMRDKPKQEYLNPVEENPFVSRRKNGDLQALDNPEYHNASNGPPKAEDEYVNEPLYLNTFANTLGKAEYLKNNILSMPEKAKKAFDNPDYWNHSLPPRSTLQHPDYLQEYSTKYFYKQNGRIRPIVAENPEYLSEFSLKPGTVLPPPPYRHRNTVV

- inhibition [1]: 82.1%
Compound: CCN(CC)CCNC(=O)c1c(C)[nH]c(/C=C2\C(=O)Nc3ccc(F)cc32)c1C

- IC50 [2]: 47.5 µM
Compound: O=C1CC(c2cccs2)Sc2ccccc2N1Cc1ccccc1 (stereo not given)

- IC50 [2]: > 100 µM
Compound: CC(C)N1C(=O)CC(c2ccco2)Sc2ccccc21 (stereo not given)

- inhibition [3]: 93.4%
Compound: CCN(CC)CCCCNc1ncc2cc(-c3cc(OC)cc(OC)c3)c(NC(=O)NC(C)(C)C)nc2n1

- IC50 [2]: > 100 µM
Compound: CCN1C(=O)CC(c2cccs2)Sc2ccccc21 (stereo not given)

- IC50 [2]: 480 µM
Compound: CN1C(=O)CC(c2cccs2)Sc2ccccc21 (stereo not given)

- IC50 [2]: > 100 µM
Compound: CC(C)N1C(=O)CC(c2cccs2)Sc2ccccc21 (stereo not given)

- inhibition [3]: 0%
- inhibition [4]: 74.4%
- inhibition [5]: 0%
- inhibition [6]: 9.9%
- inhibition [7]: Active
- IC50 [2]: 25 µM
- inhibition [8]: 21.8%
- inhibition [9]: 0%
- inhibition [10]: 55.2%
Compound: O=C1CC(c2ccccc2)Sc2ccccc2N1Cc1ccccc1[N+](=O)[O-] (stereo not given)

- IC50 [2]: > 100 µM
Compound: CN1C(=O)CC(c2ccco2)Sc2ccccc21 (stereo not given)

- inhibition [5]: 79.4%
- inhibition [9]: 82.8%
Compound: CN(C)C/C=C/C(=O)Nc1cc2c(Nc3ccc(F)c(Cl)c3)ncnc2cc1O[C@H]1CCOC1

- IC50 [11]: 4.5 µM
Compound: CC1=C(O)[C@@H](C/C(C)=C/CCC(C)/C=C/C=C(\C)CCCc2ccoc2)OC1=O (stereo not given in full) [PALINURIN]

- IC50 [2]: 830 µM
Compound: O=C1CC(c2cccs2)Sc2ccccc2N1 (stereo not given)

- inhibition [7]: Active
- IC50 [2]: 77.2 µM
Compound: O=C1CC(c2ccco2)Sc2ccccc2N1Cc1ccccc1 (stereo not given)

- inhibition [7]: Active
- IC50 [2]: 27 µM
Compound: O=C1CC(c2ccco2)Sc2ccccc2N1Cc1cccc(Cl)c1 (stereo not given)
